# Results published in ChEMBL document CHEMBL4043311, “Developing Equipotent Teixobactin Analogues against Drug-Resistant Bacteria and Discovering a Hydrophobic Interaction between Lipid II and Teixobactin” (J Med Chem, 2018).
# Test system: Staphylococcus aureus
# Assay: Antibacterial activity against methicillin-resistant Staphylococcus aureus BAA-1695 after 20 hrs by broth microdilution method
# Format: functional
# Conditions: BAA-1695, 20 h
# How it was run: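 Broth microdilution per CLSI in cation-adjusted Mueller-Hinton broth with 0.002% polysorbate 80. Analogues were made up as 10 mg/mL DMSO stocks, then diluted in MHB. Inoculum approx. 5×10^5 cells/mL. Incubated 20 h at 37°C; MIC taken as the lowest concentration with no visible growth. Run three times.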
row,SMILES,MIC [µg/mL]
1,CC[C@@H](C)[C@@H](NC(=O)[C@@H](CCC(N)=O)NC(=O)[C@H](CO)NC(=O)[C@@H](NC(=O)[C@H](N)Cc1ccc(C)cc1)[C@@H](C)CC)C(=O)N[C@H](C(=O)N[C@@H](CO)C(=O)N[C@H]1C(=O)N[C@@H](C)C(=O)N[C@@H](CCCNC(=N)N)C(=O)N[C@@H]([C@@H](C)CC)C(=O)O[C@H]1C)[C@@H](C)CC,2
2,CC[C@@H](C)[C@@H](NC(=O)[C@@H](CCC(N)=O)NC(=O)[C@H](CO)NC(=O)[C@@H](NC(=O)[C@H](N)Cc1ccc(-c2ccc(-c3ccccc3)cc2)cc1)[C@@H](C)CC)C(=O)N[C@H](C(=O)N[C@@H](CO)C(=O)N[C@H]1C(=O)N[C@@H](C)C(=O)N[C@@H](CCCCN)C(=O)N[C@@H]([C@@H](C)CC)C(=O)O[C@H]1C)[C@@H](C)CC,1
3,CC[C@@H](C)[C@@H](NC(=O)[C@@H](CCCN)NC(=O)[C@H](CO)NC(=O)[C@@H](NC(=O)[C@H](N)Cc1ccc(-c2ccccc2)cc1)[C@@H](C)CC)C(=O)N[C@H](C(=O)N[C@@H](CO)C(=O)N[C@H]1C(=O)N[C@@H](C)C(=O)N[C@@H](CCCCN)C(=O)N[C@@H]([C@@H](C)CC)C(=O)O[C@H]1C)[C@@H](C)CC,2
4,CC[C@@H](C)[C@@H](NC(=O)[C@@H](CCC(N)=O)NC(=O)[C@H](CO)NC(=O)[C@@H](NC(=O)[C@@H](Cc1ccccc1)NC)[C@@H](C)CC)C(=O)N[C@H](C(=O)N[C@@H](CO)C(=O)N[C@H]1C(=O)N[C@@H](C)C(=O)N[C@@H](CCCCN)C(=O)N[C@@H]([C@@H](C)CC)C(=O)O[C@H]1C)[C@@H](C)CC,1
5,CC[C@@H](C)[C@@H](NC(=O)[C@@H](CCC(N)=O)NC(=O)[C@H](CO)NC(=O)[C@@H](NC(=O)[C@H](N)Cc1ccc(N)cc1)[C@@H](C)CC)C(=O)N[C@H](C(=O)N[C@@H](CO)C(=O)N[C@H]1C(=O)N[C@@H](C)C(=O)N[C@@H](CCCNC(=N)N)C(=O)N[C@@H]([C@@H](C)CC)C(=O)O[C@H]1C)[C@@H](C)CC,> 32
6,CC[C@@H](C)[C@@H](NC(=O)[C@@H](CCC(N)=O)NC(=O)[C@H](CO)NC(=O)[C@@H](NC(=O)[C@H](N)Cc1ccc(-c2ccc(C)cc2)cc1)[C@@H](C)CC)C(=O)N[C@H](C(=O)N[C@@H](CO)C(=O)N[C@H]1C(=O)N[C@@H](C)C(=O)N[C@@H](CCCCN)C(=O)N[C@@H]([C@@H](C)CC)C(=O)O[C@H]1C)[C@@H](C)CC,0.5
7,CCCc1ccc(-c2ccc(C[C@@H](N)C(=O)N[C@H](C(=O)N[C@@H](CO)C(=O)N[C@H](CCC(N)=O)C(=O)N[C@@H](C(=O)N[C@H](C(=O)N[C@@H](CO)C(=O)N[C@H]3C(=O)N[C@@H](C)C(=O)N[C@@H](CCCCN)C(=O)N[C@@H]([C@@H](C)CC)C(=O)O[C@H]3C)[C@@H](C)CC)[C@H](C)CC)[C@@H](C)CC)cc2)cc1,0.5
8,CC[C@@H](C)[C@@H](NC(=O)[C@@H](CCC(N)=O)NC(=O)[C@H](CO)NC(=O)[C@@H](NC(=O)[C@H](N)Cc1ccc(-c2ccccc2)cc1)[C@@H](C)CC)C(=O)N[C@H](C(=O)N[C@@H](CO)C(=O)N[C@H]1C(=O)N[C@@H](C)C(=O)N[C@@H](CCCNC(=N)N)C(=O)N[C@@H]([C@@H](C)CC)C(=O)O[C@H]1C)[C@@H](C)CC,1
9,CC[C@@H](C)[C@@H](NC(=O)[C@@H](CCC(N)=O)NC(=O)[C@H](CO)NC(=O)[C@@H](NC(=O)C(Cc1ccccc1)NC)[C@@H](C)CC)C(=O)N[C@H](C(=O)N[C@@H](CO)C(=O)N[C@H]1C(=O)N[C@@H](C)C(=O)N[C@@H](CCCNC(=N)N)C(=O)N[C@@H]([C@@H](C)CC)C(=O)O[C@H]1C)[C@@H](C)CC (some centres undefined),2
10,CC[C@@H](C)[C@@H](NC(=O)[C@@H](CCC(=O)NCCN(C)C)NC(=O)[C@H](CO)NC(=O)[C@@H](NC(=O)[C@H](N)Cc1ccc(-c2ccccc2)cc1)[C@@H](C)CC)C(=O)N[C@H](C(=O)N[C@@H](CO)C(=O)N[C@H]1C(=O)N[C@@H](C)C(=O)N[C@@H](CCCCN)C(=O)N[C@@H]([C@@H](C)CC)C(=O)O[C@H]1C)[C@@H](C)CC,2
11,CC[C@@H](C)[C@@H](NC(=O)[C@@H](CCC(N)=O)NC(=O)[C@H](CO)NC(=O)[C@@H](NC(=O)[C@H](N)Cc1ccc(O[C@H]2O[C@@H](CO)[C@@H](O)[C@@H](O)[C@@H]2O)cc1)[C@@H](C)CC)C(=O)N[C@H](C(=O)N[C@@H](CO)C(=O)N[C@H]1C(=O)N[C@@H](C)C(=O)N[C@@H](CCCNC(=N)N)C(=O)N[C@@H]([C@@H](C)CC)C(=O)O[C@H]1C)[C@@H](C)CC,> 32
12,CC[C@@H](C)[C@@H](NC(=O)[C@@H](CCC(N)=O)NC(=O)[C@H](CO)NC(=O)[C@@H](NC(=O)[C@@H](Cc1ccccc1)NC)[C@@H](C)CC)C(=O)N[C@H](C(=O)O)[C@@H](C)CC,> 32
13,CC[C@@H](C)[C@H]1NC(=O)[C@H](CCCNC(=N)N)NC(=O)[C@H](C)NC(=O)[C@H](NC(=O)[C@@H](N)CO)[C@H](C)CC1=O,> 32
14,CC[C@@H](C)[C@@H](NC(=O)[C@@H](CCC(N)=O)NC(=O)[C@H](CO)NC(=O)[C@@H](NC(=O)[C@H](N)Cc1ccc(O)cc1)[C@@H](C)CC)C(=O)N[C@H](C(=O)N[C@@H](CO)C(=O)N[C@H]1C(=O)N[C@@H](C)C(=O)N[C@@H](CCCNC(=N)N)C(=O)N[C@@H]([C@@H](C)CC)C(=O)O[C@H]1C)[C@@H](C)CC,> 32
15,CC[C@@H](C)[C@@H](NC(=O)[C@@H](CCC(N)=O)NC(=O)[C@H](CO)NC(=O)[C@@H](NC(=O)[C@@H](Cc1ccccc1)NC(=O)CN1CCOCC1)[C@@H](C)CC)C(=O)N[C@H](C(=O)N[C@@H](CO)C(=O)N[C@H]1C(=O)N[C@@H](C)C(=O)N[C@@H](CCCNC(=N)N)C(=O)N[C@@H]([C@@H](C)CC)C(=O)O[C@H]1C)[C@@H](C)CC,> 32
16,CC[C@@H](C)[C@@H](NC(=O)[C@@H](CCC(N)=O)NC(=O)[C@H](CO)NC(=O)[C@@H](NC(=O)[C@H](N)Cc1ccc(-c2ccc(C(F)(F)F)cc2)cc1)[C@@H](C)CC)C(=O)N[C@H](C(=O)N[C@@H](CO)C(=O)N[C@H]1C(=O)N[C@@H](C)C(=O)N[C@@H](CCCCN)C(=O)N[C@@H]([C@@H](C)CC)C(=O)O[C@H]1C)[C@@H](C)CC,0.5
17,CC[C@H](C)[C@H](NC(=O)[C@H](N)Cc1ccccc1)C(=O)N[C@@H](COP(=O)(O)O)C(=O)N[C@H](CCC(N)=O)C(=O)N[C@@H](C(=O)N[C@H](C(=O)N[C@@H](CO)C(=O)N[C@H]1C(=O)N[C@@H](C)C(=O)N[C@@H](CCCNC(=N)N)C(=O)N[C@@H]([C@@H](C)CC)C(=O)O[C@H]1C)[C@@H](C)CC)C(C)C,> 32
18,CC[C@@H](C)[C@@H](NC(=O)[C@@H](CCCNC(=N)N)NC(=O)[C@H](CO)NC(=O)[C@@H](NC(=O)[C@H](N)Cc1ccc(-c2ccccc2)cc1)[C@@H](C)CC)C(=O)N[C@H](C(=O)N[C@@H](CO)C(=O)N[C@H]1C(=O)N[C@@H](C)C(=O)N[C@@H](CCCCN)C(=O)N[C@@H]([C@@H](C)CC)C(=O)O[C@H]1C)[C@@H](C)CC,2
19,CC[C@@H](C)[C@@H](NC(=O)[C@@H](CCC(N)=O)NC(=O)[C@H](CO)NC(=O)[C@@H](N)[C@@H](C)CC)C(=O)N[C@H](C(=O)N[C@@H](CO)C(=O)N[C@H]1C(=O)N[C@@H](C)C(=O)N[C@@H](CCCNC(=N)N)C(=O)N[C@@H]([C@@H](C)CC)C(=O)O[C@H]1C)[C@@H](C)CC,> 32
